Paper PMC6130848 (Circulation. Cardiovascular imaging, 2018)
Residues, ends and D or L forms follow the SMILES beside them. No end group written: not given here. *: point of attachment. DOTA = O=C(O)CN1CCN(CC(=O)O)CCN(CC(=O)*)CCN(CC(=O)O)CC1

Columns and labels:
[1] = 20MHz, 37°C; cited from earlier work
[2] = tissue and species not stated; cited from earlier work
diseased vessel sections = system: diseased vessel sections; parameters: species or system mouse; conditions: 200nM, 24h, 4°C
Procedure, shortened: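 Vessel sections incubated with rhodamine-labelled tropoelastin-binding peptide (200nM solution) for 24h at 4°C, then counterstained for nuclei with Hoechst (1:3000, 15 min, room temperature). Kept shielded from light throughout and mounted in Mowiol medium containing 2.5% DABCO. Read-out by fluorescent microscopy.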

[3] = assay type: in vivo; conditions: biodistribution of ^64Cu-labeled probes
tropoelastin = molecular target: T1, tropoelastin (Homo sapiens, UniProt P15502); assay type: binding
T1 sequence (P15502 27-786): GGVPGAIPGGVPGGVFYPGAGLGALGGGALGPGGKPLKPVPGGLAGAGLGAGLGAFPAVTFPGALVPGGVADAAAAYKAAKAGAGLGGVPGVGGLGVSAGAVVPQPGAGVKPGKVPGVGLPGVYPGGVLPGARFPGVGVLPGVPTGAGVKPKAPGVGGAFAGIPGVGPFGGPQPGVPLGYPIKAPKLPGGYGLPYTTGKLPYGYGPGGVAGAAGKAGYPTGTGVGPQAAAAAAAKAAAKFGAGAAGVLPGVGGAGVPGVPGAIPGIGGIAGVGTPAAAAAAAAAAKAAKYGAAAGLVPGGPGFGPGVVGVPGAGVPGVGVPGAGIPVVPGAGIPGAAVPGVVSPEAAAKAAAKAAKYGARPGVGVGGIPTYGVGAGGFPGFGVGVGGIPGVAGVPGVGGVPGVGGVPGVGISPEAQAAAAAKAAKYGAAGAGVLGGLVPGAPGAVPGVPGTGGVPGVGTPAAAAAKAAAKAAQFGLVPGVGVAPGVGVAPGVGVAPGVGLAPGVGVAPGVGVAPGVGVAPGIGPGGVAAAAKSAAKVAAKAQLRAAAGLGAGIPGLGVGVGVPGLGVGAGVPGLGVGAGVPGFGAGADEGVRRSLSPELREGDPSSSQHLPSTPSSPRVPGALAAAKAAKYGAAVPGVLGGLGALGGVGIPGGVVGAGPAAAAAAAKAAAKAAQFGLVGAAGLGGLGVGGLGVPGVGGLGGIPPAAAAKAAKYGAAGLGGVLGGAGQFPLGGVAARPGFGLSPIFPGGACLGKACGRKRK

[4] = system: tropoelastin, mature elastin, collagen I, fibronectin, human serum albumin; assay type: binding; conditions: Eu-labelled probes, in vitro
[5] = system: vessel wall tropoelastin of ApoE^-/- mice; conditions: feed or water, 40 mg/kg, 2016 h
[6] = system: vessel wall tropoelastin of ApoE^-/- mice; conditions: 2016 h

## O=C([O-])CN(CCN(CC(=O)[O-])CC(=O)O)CCN(CC(=O)[O-])CC(=O)O.[Gd+3] [Gd-DTPA]
[1]
  relaxivity r1: 4.02 mM⁻¹ s⁻¹

## {DOTA}-VVGSPSAQDEASPLS [(^64Cu –DOTA)-VVGS]
[2]
  uptake: 7.2 %ID/g

## VVGSPSAQDEASPLS
Diseased vessel sections
  fluorescent signal in tropoelastin-rich areas of diseased vessels: fluorescent signal

## CC(C)[C@H](NC(=O)[C@H](Cc1c[nH]cn1)NC(=O)[C@H](CC(=O)O)NC(=O)[C@@H]1CCCN1C(=O)[C@H](Cc1ccc(O)cc1)NC(=O)[C@@H](N)CCCCNC(=O)CN1CCN(CC(=O)O)CCN(CC(=O)O)CCN(CC(=O)O)CC1)C(=O)N[C@@H](CCC(N)=O)C(=O)N[C@@H](Cc1ccc(O)cc1)C(=O)N[C@H](C(=O)N[C@@H](Cc1c[nH]cn1)C(=O)N[C@@H](Cc1ccc(O)cc1)C(=O)O)[C@@H](C)O [K(^64Cu-DOTA)-YPDH, metal not drawn] (H-K(DOTA)YPDHVQYTHY-OH)
[3]
  liver uptake: some liver uptake

## CC(C)C[C@H](NC(=O)[C@@H]1CCCN1C(=O)[C@H](CO)NC(=O)[C@H](C)NC(=O)[C@H](CCC(=O)O)NC(=O)[C@H](CC(=O)O)NC(=O)[C@H](CCC(N)=O)NC(=O)[C@H](C)NC(=O)[C@H](CO)NC(=O)[C@@H]1CCCN1C(=O)[C@H](CO)NC(=O)CNC(=O)[C@@H](NC(=O)[C@@H](NC(=O)CN1CCN(CC(=O)O)CCN(CC(=O)O)CCN(CC(=O)O)CC1)C(C)C)C(C)C)C(=O)N[C@@H](CO)C(=O)O [(Eu-DOTA)-VVGS] ({DOTA}-VVGSPSAQDEASPLS-OH)
tropoelastin
  binding to tropoelastin: 64±7%
[4]
  selectivity towards tropoelastin compared with collagen I, fibronectin and HSA: high selectivity

## CC[C@H](C)C(=O)O[C@H]1C[C@H](O)C=C2C=C[C@H](C)[C@H](CC[C@@H](O)C[C@@H](O)CC(=O)O)[C@H]21 [statin, pravastatin]
[5]
  % tropoelastin (immunopositive area/vessel wall area): 11.41±0.35%
[6]
  vessel wall tropoelastin concentration (western blotting): 1.17±0.09 mg/gr tissue

## CC(C)[C@H](NC(=O)[C@H](Cc1c[nH]cn1)NC(=O)[C@H](CC(=O)O)NC(=O)[C@@H]1CCCN1C(=O)[C@H](Cc1ccc(O)cc1)NC(=O)[C@@H](N)CCCCNC(=O)CN1CCN(CC(=O)O)CCN(CC(=O)O)CCN(CC(=O)O)CC1)C(=O)N[C@@H](CCC(N)=O)C(=O)N[C@@H](Cc1ccc(O)cc1)C(=O)N[C@H](C(=O)N[C@@H](Cc1c[nH]cn1)C(=O)N[C@@H](Cc1ccc(O)cc1)C(=O)O)[C@@H](C)O [K(Eu-DOTA)-YPDH] (H-K(DOTA)YPDHVQYTHY-OH)
tropoelastin
  binding to tropoelastin: 84± 4%
[4]
  selectivity towards tropoelastin compared with collagen I, fibronectin and HSA: high selectivity
